Experiment [1] in a line: Inhibition of CDK4/Cyclin D (unknown origin) expressed in baculovirus infected insect Sf9 cells using human pRB as substrate in presence of [gamma-32P]ATP.
Experiment [2] deals with T1, Cyclin-dependent kinase 2/cyclin E1 (Homo sapiens, UniProt P24941). Kind of experiment: Inhibition of CDK2/Cyclin E (unknown origin). Type of experiment: protein-complex assay.
Experiment [3] has as its target Cyclin-dependent kinase 1/cyclin B1 (Homo sapiens, UniProt P06493). In words: Inhibition of CDK1/Cyclin B (unknown origin) expressed in baculoviral infected insect Sf9 cells using histone H1 as substrate in presence of [gamma-33P]ATP. It counts as cell-based.
For experiment [4], the target named is Cyclin-dependent kinase 4/cyclin D1 (Homo sapiens, UniProt P11802). Kind of experiment: Inhibition of CDK4/Cyclin D1 (unknown origin) using RPPTLSPIPHIPR peptide as substrate in presence of [gamma-33P]ATP. Type of experiment: protein-complex assay.
Cyclin-dependent kinase 4/cyclin D1, sequence (P11802 whole entry): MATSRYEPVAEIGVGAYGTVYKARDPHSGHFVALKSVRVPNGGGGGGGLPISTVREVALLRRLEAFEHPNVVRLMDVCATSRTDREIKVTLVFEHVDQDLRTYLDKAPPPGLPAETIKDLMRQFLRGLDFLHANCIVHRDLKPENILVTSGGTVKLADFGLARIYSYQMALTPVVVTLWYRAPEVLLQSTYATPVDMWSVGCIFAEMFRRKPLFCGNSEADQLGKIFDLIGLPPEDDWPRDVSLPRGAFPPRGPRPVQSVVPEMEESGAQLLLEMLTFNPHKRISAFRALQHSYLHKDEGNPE
Cyclin-dependent kinase 4/cyclin D1, sequence (P24385 whole entry, further chain): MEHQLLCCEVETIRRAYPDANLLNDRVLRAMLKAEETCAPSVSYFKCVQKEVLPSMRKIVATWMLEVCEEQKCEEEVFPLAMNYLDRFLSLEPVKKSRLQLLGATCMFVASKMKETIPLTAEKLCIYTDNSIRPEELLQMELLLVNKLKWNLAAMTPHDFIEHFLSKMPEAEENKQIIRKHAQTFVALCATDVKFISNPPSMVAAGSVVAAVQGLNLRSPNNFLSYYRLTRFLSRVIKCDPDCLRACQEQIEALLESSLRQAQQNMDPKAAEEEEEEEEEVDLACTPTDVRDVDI
Experiment [5] has as its target Cyclin-dependent kinase 5/CDK5 activator 1 (Homo sapiens, UniProt Q00535). Kind of experiment: Inhibition of CDK5/p35NCK (unknown origin) using histone H1 as substrate in presence of [gamma-33P]ATP. Type of experiment: protein-complex assay.
A further experiment concerns the target CDK7/Cyclin H/MNAT1 (Homo sapiens, UniProt P50613). Kind of experiment: Inhibition of CDK7/Cyclin H/MAT1 (unknown origin) using (YSPTSPS)2KK peptide as substrate in presence of [gamma-33P]ATP. It counts as protein-complex assay.
Experiment [6] concerns the target T1, Cyclin-dependent kinase 2/cyclin E1. Kind of experiment: Inhibition of CDK2/Cyclin E (unknown origin) expressed in baculoviral infected insect Sf9 cells using histone H1 as substrate in presence of [gamma-33P]ATP.
Experiment [7] has as its system K562. Kind of experiment: Cytotoxicity against human K562 cells assessed as cell viability after 72 hrs by fluorescence microplate reader method. Type of experiment: functional, cell-based. The note with it: K562, 72 h. The gist of the method: (§1)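 Cells were exposed to three-fold compound dilutions in triplicate for 72 h. Viability was read after adding Calcein AM, as live-cell fluorescence at 485/538 nm (excitation/emission).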

Experiment [8] concerns MCF7. Kind of experiment: Cytotoxicity against human MCF7 cells assessed as cell viability after 72 hrs by fluorescence microplate reader method. The note with it: MCF7, 72 h. Type of experiment: functional, cell-based. The gist of the method:
as §1

Experiment [9] in a line: Cytotoxicity against human G361 cells assessed as cell viability after 72 hrs by fluorescence microplate reader method. Type of experiment: functional, cell-based. The conditions noted are these: G-361, 72 h. The gist of the method: as §1
For experiment [10], the system named is G-361. In words: Induction of apoptosis in human G361 cells assessed as activation of caspases-3/7 at 50 uM using Ac-DEVD-AMC as substrate after 6 hrs by fluorescence microplate reader method relative to control. It counts as functional. The gist of the method: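 G361 cells were seeded at 20,000 cells/well overnight, then treated with compound for 24 h. A 3x caspase-3/7 buffer (HEPES pH 7.4, NaCl, KCl, MgCl2, EGTA, Nonidet P40, CHAPS, sucrose, DTT, PMSF) containing Ac-DEVD-AMC substrate was added, and plates were incubated at 37 °C. Fluorescence at 346/442 nm was read after 6 h and expressed relative to untreated control.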

The test system of another experiment is HeLa. Kind of experiment: Cytotoxicity against human HeLa cells assessed as cell viability after 72 hrs by fluorescence microplate reader method. It counts as functional, cell-based. The gist of the method: as §1
The test system of another experiment is CCRF-CEM. Kind of experiment: Cytotoxicity against human CEM cells assessed as cell viability after 72 hrs by fluorescence microplate reader method. It counts as functional, cell-based. The gist of the method:
as §1

Experiment [11] in a line: Cytotoxicity against human HCT116 cells assessed as cell viability after 72 hrs by fluorescence microplate reader method. It counts as functional, cell-based. The conditions noted are these: HCT-116, 72 h. A digest of the protocol: as §1
The subject of experiment [12] is K562. In words: Cytotoxicity against human K562 cells assessed as cell viability at 50 uM after 72 hrs by fluorescence microplate reader method. It counts as functional. The conditions noted are these: K562, 72 h, read-out: Activity.
For experiment [13], the system named is MCF7. In words: Cytotoxicity against human MCF7 cells assessed as cell viability at 50 uM after 72 hrs by fluorescence microplate reader method. It counts as functional. The conditions noted are these: MCF7, 72 h, read-out: Activity.
Experiment [14] can be described thus: Cytotoxicity against human G361 cells assessed as cell viability at 50 uM after 72 hrs by fluorescence microplate reader method. It counts as functional. The conditions noted are these: G-361, 72 h, read-out: Activity.
In experiment [15] the test system is MCF7. Kind of experiment: Cell cycle arrest in BrdU pulse labeled human MCF7 cells assessed as accumulation at G1 phase after 24 hrs by propidium iodide staining based flow cytometry. It counts as functional. On the technique in general: In flow cytometry, cells or beads pass a laser one at a time.
For a further experiment, the target named is CDK9/cyclin T1 (Homo sapiens, UniProt P50750). Kind of experiment: Inhibition of CDK9/Cyclin T1 (unknown origin) using (YSPTSPS)2KK peptide as substrate in presence of [gamma-33P]ATP. It counts as protein-complex assay.
CDK9/cyclin T1, sequence (O60563 whole entry): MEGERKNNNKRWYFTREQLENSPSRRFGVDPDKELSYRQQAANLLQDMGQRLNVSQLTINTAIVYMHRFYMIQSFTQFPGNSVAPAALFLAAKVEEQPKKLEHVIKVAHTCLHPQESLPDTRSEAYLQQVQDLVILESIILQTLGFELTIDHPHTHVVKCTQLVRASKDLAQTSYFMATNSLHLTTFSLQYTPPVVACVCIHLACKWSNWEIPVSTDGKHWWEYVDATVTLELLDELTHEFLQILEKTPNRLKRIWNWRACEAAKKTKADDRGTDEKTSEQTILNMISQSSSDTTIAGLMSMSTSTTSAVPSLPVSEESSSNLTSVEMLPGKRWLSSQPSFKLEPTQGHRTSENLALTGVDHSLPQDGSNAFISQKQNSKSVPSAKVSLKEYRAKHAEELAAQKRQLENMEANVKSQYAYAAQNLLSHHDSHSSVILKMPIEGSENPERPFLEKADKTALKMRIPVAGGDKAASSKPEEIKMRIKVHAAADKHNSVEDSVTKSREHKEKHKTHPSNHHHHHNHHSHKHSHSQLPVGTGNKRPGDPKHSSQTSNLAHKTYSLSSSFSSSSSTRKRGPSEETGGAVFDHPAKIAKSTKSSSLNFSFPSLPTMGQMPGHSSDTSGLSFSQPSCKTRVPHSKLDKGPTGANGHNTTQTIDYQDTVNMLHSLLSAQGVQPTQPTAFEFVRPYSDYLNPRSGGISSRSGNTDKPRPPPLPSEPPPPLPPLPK
CDK9/cyclin T1, sequence (P50750 whole entry): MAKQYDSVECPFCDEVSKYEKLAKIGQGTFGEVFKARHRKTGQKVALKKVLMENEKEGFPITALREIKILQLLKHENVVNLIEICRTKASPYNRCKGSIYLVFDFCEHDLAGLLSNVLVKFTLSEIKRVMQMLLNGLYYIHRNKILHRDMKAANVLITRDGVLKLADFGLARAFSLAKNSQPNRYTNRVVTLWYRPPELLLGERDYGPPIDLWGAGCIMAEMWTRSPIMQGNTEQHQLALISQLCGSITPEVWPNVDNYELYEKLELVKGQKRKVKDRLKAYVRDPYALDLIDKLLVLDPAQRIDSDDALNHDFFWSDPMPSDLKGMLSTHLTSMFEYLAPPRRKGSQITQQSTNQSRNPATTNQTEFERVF
Experiment [16] is described as follows: Cell cycle arrest in BrdU pulse labeled human G361 cells assessed as accumulation at sub G1 phase at 20 uM after 24 hrs by propidium iodide staining based flow cytometry (reference value: 0.8%). Type of experiment: functional. The conditions noted are these: G-361.
The nature of experiment [17]: Cell cycle arrest in BrdU pulse labeled human G361 cells assessed as accumulation at sub G1 phase at 40 uM after 24 hrs by propidium iodide staining based flow cytometry (reference value: 0.8%). It counts as functional. The note with it: G-361.
A short description of experiment [18]: Cell cycle arrest in BrdU pulse labeled human G361 cells assessed as accumulation at sub G1 phase at 60 uM after 24 hrs by propidium iodide staining based flow cytometry (reference value: 0.8%). Type of experiment: functional. The conditions noted are these: G-361.
Experiment [19] in a line: Cell cycle arrest in BrdU pulse labeled human G361 cells assessed as accumulation at sub G1 phase at 80 uM after 24 hrs by propidium iodide staining based flow cytometry (reference value: 0.8%). Type of experiment: functional. The conditions noted are these: G-361.
Experiment [20] is described as follows: Cell cycle arrest in BrdU pulse labeled human G361 cells assessed as accumulation at sub G1 phase after 24 hrs by propidium iodide staining based flow cytometry. The note with it: G-361. Type of experiment: functional.
Experiment [21] is described as follows: Cell cycle arrest in BrdU pulse labeled human G361 cells assessed as accumulation at G1 phase after 24 hrs by propidium iodide staining based flow cytometry. Type of experiment: functional. The note with it: G-361.
Experiment [22] in a line: Cell cycle arrest in BrdU pulse labeled human G361 cells assessed as accumulation at G2/M phase after 24 hrs by propidium iodide staining based flow cytometry. Type of experiment: functional. The conditions noted are these: G-361.
Experiment [23] is described as follows: Downregulation of Rb levels in human G361 cells after 24 hrs by immunoblotting analysis. It counts as functional, cell-based. The conditions noted are these: G-361. A digest of the protocol: (§2)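 G361 cells treated 24 h, harvested into Laemmli sample buffer. Proteins separated by SDS-PAGE, electroblotted to nitrocellulose, blocked, probed overnight with specific primary antibodies, then peroxidase-conjugated secondary antibodies. Tubulin served as loading control.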
For orientation: Immunoblotting shows a protein as a band on a membrane.

A short description of experiment [24]: Downregulation of cyclin A1 levels in human G361 cells at 20 to 80 uM after 24 hrs by immunoblotting analysis. Type of experiment: functional, cell-based. The conditions noted are these: G-361. The gist of the method: as §2
A short description of experiment [25]: Downregulation of cyclin B1 levels in human G361 cells at 20 to 80 uM after 24 hrs by immunoblotting analysis. It counts as functional, cell-based. The note with it: G-361. The gist of the method: as §2
Experiment [26] has as its target T2, Cyclin-dependent kinase 2/cyclin E1 (Homo sapiens) (UniProt P24864+P24941). Kind of experiment: Inhibition of CDK2/Cyclin E in human G361 cells assessed as suppression of RB phosphorylation at S807/811 at 50 uM after 4 hrs by immunoblotting analysis. Type of experiment: cell-based. The conditions noted are these: G-361. The gist of the method:
(§3)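 G361 cells synchronized with nocodazole (3 ng/mL, 16 h), then treated 4 h. Phosphorylated CDK substrates detected by immunoblotting, with tubulin as equal-loading control.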

The target in experiment [27] is T2, Cyclin-dependent kinase 2/cyclin E1 (Homo sapiens). Kind of experiment: Inhibition of CDK2/Cyclin E in human G361 cells assessed as suppression of RB phosphorylation at S780 at 50 uM after 4 hrs by immunoblotting analysis. Type of experiment: cell-based. The note with it: G-361. A digest of the protocol: as §3
Experiment [28] has the same target. Kind of experiment: Inhibition of CDK2/Cyclin E in human G361 cells assessed as suppression of PP1alpha phosphorylation at T320 at 50 uM after 4 hrs by immunoblotting analysis. It counts as cell-based. The conditions noted are these: G-361. The gist of the method: as §3
For experiment [29] the target is unchanged. Kind of experiment: Inhibition of CDK2/Cyclin E in human G361 cells assessed as suppression of nucleophosmin phosphorylation at T199 at 50 uM after 4 hrs by immunoblotting analysis. Type of experiment: cell-based. The note with it: G-361. The gist of the method: as §3
Experiment [30] can be described thus: Downregulation of Mcl-1 protein level in human G361 cells at 20 to 80 uM after 24 hrs by immunoblotting analysis. It counts as functional, cell-based. The conditions noted are these: G-361. A digest of the protocol: as §2
Experiment [31] is described as follows: Upregulation of Bax protein level in human G361 cells at 20 to 80 uM after 24 hrs by immunoblotting analysis. The note with it: G-361. It counts as functional, cell-based. A digest of the protocol:
as §2

Experiment [32] in a line: Upregulation of Bak protein level in human G361 cells at 20 to 80 uM after 24 hrs by immunoblotting analysis. Type of experiment: functional, cell-based. The note with it: G-361. A digest of the protocol: as §2
Experiment [33] in a line: Upregulation of Bid protein level in human G361 cells at 20 to 80 uM after 24 hrs by immunoblotting analysis. It counts as functional, cell-based. The conditions noted are these: G-361. A digest of the protocol:
as §2

Experiment [34] has as its system G-361. In words: Induction of apoptosis in human G361 cells assessed as activation of caspases-3/7 at 20 to 80 uM using Ac-DEVD-AMC as substrate after 24 hrs by fluorimetric analysis. It counts as functional, cell-based. A digest of the protocol:
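Lysates cleared at 10 000 g, 30 min, 4 °C, equalized for protein, then incubated 3 h with Ac-DEVD-AMC in 25 mM PIPES, 2 mM EGTA, 2 mM MgCl2, 5 mM DTT, pH 7.3. Fluorescence read at 355/460 nm, normalized to untreated control.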

Experiment [35] relates to MCF7. Kind of experiment: Cell cycle arrest in BrdU pulse labeled human MCF7 cells assessed as accumulation at G2/M phase after 24 hrs by propidium iodide staining based flow cytometry. Type of experiment: functional.

Activity calls are given as the source filed them. The calls are words filed in the database; no cut-off is given here. Where only a bound is given, the exact number is not on record here.

CDK7/Cyclin H/MNAT1, sequence (P51946 whole entry): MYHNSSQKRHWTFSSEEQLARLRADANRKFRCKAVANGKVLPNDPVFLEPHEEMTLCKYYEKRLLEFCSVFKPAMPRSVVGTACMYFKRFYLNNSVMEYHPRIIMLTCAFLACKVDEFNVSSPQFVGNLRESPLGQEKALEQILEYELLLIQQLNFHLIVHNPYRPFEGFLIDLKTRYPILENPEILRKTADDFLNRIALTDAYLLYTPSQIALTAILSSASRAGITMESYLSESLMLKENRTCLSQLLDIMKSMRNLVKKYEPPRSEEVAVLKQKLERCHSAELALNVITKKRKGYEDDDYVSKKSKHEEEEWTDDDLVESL
CDK7/Cyclin H/MNAT1, sequence (P50613 whole entry): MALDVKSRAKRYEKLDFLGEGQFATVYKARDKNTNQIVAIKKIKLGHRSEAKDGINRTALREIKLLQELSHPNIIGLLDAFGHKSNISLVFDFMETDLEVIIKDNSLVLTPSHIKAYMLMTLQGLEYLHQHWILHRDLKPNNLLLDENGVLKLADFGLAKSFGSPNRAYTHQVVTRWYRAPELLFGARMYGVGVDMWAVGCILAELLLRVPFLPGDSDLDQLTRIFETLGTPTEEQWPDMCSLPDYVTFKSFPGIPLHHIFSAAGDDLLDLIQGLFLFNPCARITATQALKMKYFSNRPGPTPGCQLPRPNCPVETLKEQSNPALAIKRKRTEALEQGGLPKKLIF
CDK7/Cyclin H/MNAT1, sequence (P51948 whole entry, further chain): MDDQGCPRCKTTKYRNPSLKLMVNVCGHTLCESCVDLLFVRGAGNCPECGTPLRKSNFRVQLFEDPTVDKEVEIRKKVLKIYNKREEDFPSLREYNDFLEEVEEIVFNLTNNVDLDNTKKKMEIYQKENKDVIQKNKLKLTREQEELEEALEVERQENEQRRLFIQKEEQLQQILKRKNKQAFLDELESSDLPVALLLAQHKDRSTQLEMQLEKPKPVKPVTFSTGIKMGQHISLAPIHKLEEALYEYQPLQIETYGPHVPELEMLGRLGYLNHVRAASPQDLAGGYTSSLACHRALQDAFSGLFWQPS
Cyclin-dependent kinase 5/CDK5 activator 1, sequence (Q00535 whole entry): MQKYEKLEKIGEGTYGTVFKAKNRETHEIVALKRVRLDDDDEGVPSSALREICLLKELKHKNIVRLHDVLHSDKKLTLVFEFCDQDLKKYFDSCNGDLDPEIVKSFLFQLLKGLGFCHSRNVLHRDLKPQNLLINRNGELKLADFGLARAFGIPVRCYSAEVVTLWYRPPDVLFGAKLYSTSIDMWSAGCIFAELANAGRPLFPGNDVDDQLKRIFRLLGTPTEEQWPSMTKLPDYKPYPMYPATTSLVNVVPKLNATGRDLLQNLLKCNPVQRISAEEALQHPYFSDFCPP
Cyclin-dependent kinase 5/CDK5 activator 1, sequence (Q15078 whole entry, further chain): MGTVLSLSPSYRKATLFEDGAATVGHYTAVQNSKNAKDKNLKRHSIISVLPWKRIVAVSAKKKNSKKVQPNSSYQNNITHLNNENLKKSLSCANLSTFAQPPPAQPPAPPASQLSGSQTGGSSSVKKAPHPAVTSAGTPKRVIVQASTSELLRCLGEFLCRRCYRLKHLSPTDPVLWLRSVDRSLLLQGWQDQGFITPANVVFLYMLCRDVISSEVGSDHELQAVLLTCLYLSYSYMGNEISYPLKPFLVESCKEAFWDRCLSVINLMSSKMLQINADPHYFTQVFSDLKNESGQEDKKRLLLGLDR
Cyclin-dependent kinase 1/cyclin B1, sequence (P06493 whole entry): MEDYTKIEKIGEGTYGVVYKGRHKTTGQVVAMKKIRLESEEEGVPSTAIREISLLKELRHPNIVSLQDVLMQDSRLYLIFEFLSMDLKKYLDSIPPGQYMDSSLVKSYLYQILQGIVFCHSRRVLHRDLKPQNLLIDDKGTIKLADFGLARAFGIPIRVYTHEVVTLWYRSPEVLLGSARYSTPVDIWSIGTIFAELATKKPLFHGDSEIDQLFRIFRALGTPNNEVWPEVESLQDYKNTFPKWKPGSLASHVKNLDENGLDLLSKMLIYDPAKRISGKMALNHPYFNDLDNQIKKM
Cyclin-dependent kinase 1/cyclin B1, sequence (P14635 whole entry, further chain): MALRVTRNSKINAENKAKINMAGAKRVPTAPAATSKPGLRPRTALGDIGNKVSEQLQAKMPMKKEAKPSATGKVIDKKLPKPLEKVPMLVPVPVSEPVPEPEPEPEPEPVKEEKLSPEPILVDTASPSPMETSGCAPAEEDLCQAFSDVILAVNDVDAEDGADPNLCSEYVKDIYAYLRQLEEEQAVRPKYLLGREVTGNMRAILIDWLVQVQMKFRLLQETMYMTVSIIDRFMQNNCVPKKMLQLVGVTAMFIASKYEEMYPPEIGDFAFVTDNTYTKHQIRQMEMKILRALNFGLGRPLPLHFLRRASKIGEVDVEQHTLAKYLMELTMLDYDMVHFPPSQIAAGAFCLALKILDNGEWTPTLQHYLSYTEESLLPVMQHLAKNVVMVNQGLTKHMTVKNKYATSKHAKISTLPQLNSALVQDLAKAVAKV

As to `O=C1c2ccccc2-[n+]2ccc3c([nH]c4ccccc43)c21` [FASCAPLYSIN CHLORIDE], the IC50 in experiment [1] amounted to 0.35 µM.

In turn, `Nc1ccc(CC(=O)Nc2cccc3c2C(=O)c2c-3n[nH]c2-c2ccc(O)cc2)cc1` gave an IC50 in [2] of 0.038 µM.

As for `COc1ccccc1-c1cc(Nc2cccc(CS(N)(=O)=O)c2)ncn1`, the IC50 in [3] was 3.95 µM; in experiment [4], 3.16 µM; in [5], 4.96 µM; on CDK7/Cyclin H/MNAT1, greater than 20 µM.

With `c1cnc2[nH]c(-c3cnnn3CCCc3c[nH]c4ncccc34)cc2c1`, the IC50 in experiment [6] (read-out: IC50) was 2 µM; in [6] (read-out: pIC50 (converted)) it was 2 µM; in the experiment on K562 [7], 39.9 µM; in the experiment on MCF7 [8], greater than 25 µM; in [9], 31.5 µM; in the experiment with HeLa it was greater than 50 µM. Moreover, the IC50 in the experiment on CCRF-CEM was 31 µM; in experiment [11] it was greater than 50 µM; in [3], 11.5 µM; in experiment [4], 9 µM; in [5], 10.7 µM; on CDK7/Cyclin H/MNAT1, greater than 50 µM. Also, the IC50 on CDK9/cyclin T1 amounted to 9 µM. For the same compound, the “fold change (FC)” value in the experiment on G-361 [10] amounted to 13.8. Further, the viability at 50 µM with K562 [12] was 57.4%; in the experiment on MCF7 [13], 55.4%; in experiment [14] it was 32.4%. For the same compound, the result (in the experiment with MCF7 [15]; in [21]; in experiment [22]; in [24]; in [25]; in experiment [30]) was Active. Moreover, the result (in [31]; in [32]; in experiment [33]; with G-361 [34]; with MCF7 [35]) was Active. For the same compound, the Activity in [16] is 2.4%; in [17] it was 10%; in experiment [18] it was 22.1%; in experiment [19], 34.7%; in experiment [20], “Dose-dependent effect”; in experiment [23] it was “Dose-dependent effect”. Besides, the inhibition entry in experiment [26], in experiment [27], in experiment [28] and in experiment [29] was “Active” in each case.

Turning to `Cc1nc(C)c(-c2ccnc(Nc3ccc(N4CCN(C)CC4)cc3)n2)s1`, in [2], the IC50 is 1.02 µM.

In the case of `O=C(NNC(=O)c1ccccc1O)Nc1cccc2c1C(=O)c1c-2n[nH]c1-c1ccc(O)cc1`, the IC50 in [2] is 0.00891 µM.

The compound `Cc1nc2ccccn2c1-c1ccnc(NC(=O)Nc2ccccc2)n1` showed an IC50 in experiment [2] of 10 µM.

For the origin of these results see ChEMBL document CHEMBL3763042, “Synthesis, biological evaluation and molecular modeling of a novel series of 7-azaindole based tri-heterocyclic compounds as potent CDK2/Cyclin E inhibitors” (Eur J Med Chem, 2016).
